This passage reports inhibition and Activity results from ChEMBL document CHEMBL4354861, “Re-Evaluating the Mechanism of Action of α,β-Unsaturated Carbonyl DUB Inhibitors b-AP15 and VLX1570: A Paradigmatic Example of Unspecific Protein Cross-linking with Michael Acceptor Motif-Containing Drugs” (J Med Chem, 2020).

Activity calls are given as the source filed them. No cut-off for these calls is given here.

Series [1] deals with Ubiquitin carboxyl-terminal hydrolase BAP1 (Homo sapiens) (UniProt Q92560). The series can be described thus: Inhibition of His6-tagged recombinant human BAP1 assessed as reduction in cleavage of luminescent substrate Ub-AML at 100 uM. The method in brief: (§1)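 Purified recombinant DUBs assayed with Ub-AML as luminescent substrate, using the Glo reagent protocol and read on a microplate luminometer.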

The subject of series [2] is HeLa. The series can be described thus: Inhibition of deubiquitinase in human HeLa cell extracts assessed as induction of accumulation of high molecular weight ubiquitylated proteins at 10 uM incubated for 2 hrs by immunoblot analysis. In kind it is cell-free. A general note: In western blotting, separated proteins are transferred to a membrane and probed.
Series [3] addresses Anamorsin (Homo sapiens) (UniProt Q6FI81). Description: Inhibition of CIAPIN1 in human KMS11 cells assessed as induction of high molecular weight complex formation at 1 to 10 uM incubated for 6 hrs by immunoblot analysis. In kind it is cell-based.
The target in series [4] is Ubiquitin carboxyl-terminal hydrolase 8 (Homo sapiens) (UniProt P40818). Description: Inhibition of N-terminal His6-tagged full length recombinant human USP8 assessed as reduction in cleavage of luminescent substrate Ub-AML at 100 uM. The essentials: as §1
Series [5] has as its system HeLa. Description: Inhibition of deubiquitinase in human HeLa cell extracts assessed as increase in high molecular weight protein complexes at 10 uM incubated for 2 hrs by SDS-PAGE and Coomassie Blue staining based method. In kind it is cell-free.
Series [6] concerns the target Ubiquitin carboxyl-terminal hydrolase isozyme L1 (Homo sapiens) (UniProt P09936). The series can be described thus: Inhibition of human recombinant UCHL1 assessed as reduction in cleavage of luminescent substrate Ub-AML at 100 uM. The method in brief: as §1
Series [7] deals with Ubiquitin carboxyl-terminal hydrolase 14 (Homo sapiens) (UniProt P54578). The series can be described thus: Inhibition of USP14 in intact human HeLa cells assessed as induction of formation of high molecular weight complexes with USP14 at 10 uM in presence of glutathione incubated for 2 hrs by immunoblot analysis. In kind it is cell-based. The essentials: (§2)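 Intact HeLa cells (DMEM, 10% FBS, about 80% confluent) treated 2 h with vehicle or 10 μM compound, with or without 10 mM DTT or 10 mM GSH. Cells washed in cold PBS and lysed in RIPA with protease and phosphatase inhibitors. High-MW species detected by SDS-PAGE immunoblot; shorter exposures served as loading control.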

Series [8] deals with Ubiquitin carboxyl-terminal hydrolase isozyme L3 (Homo sapiens) (UniProt P15374). The series can be described thus: Inhibition of human recombinant UCHL3 assessed as reduction in cleavage of luminescent substrate Ub-AML at 100 uM. The method in brief: as §1
The test system of series [9] is HeLa. Description: Inhibition of deubiquitinase in human HeLa cell extracts assessed as decrease in global DUB activity at 10 uM using luminescent substrate Ub-AML. In kind it is cell-free. The method in brief: (§3)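 HeLa crude extracts used as the DUB source, prepared as for the ABP assays. Global DUB activity read by luminescence with Ub-AML substrate, using the Glo reagent protocol.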

Another series deals with Ataxin-3 (Homo sapiens) (UniProt P54252). Description: Inhibition of human recombinant Ataxin-3 assessed as reduction in cleavage of luminescent substrate Ub-AML at 100 uM. The essentials: as §1
For series [10], the target named is Ubiquitin carboxyl-terminal hydrolase 5 (Homo sapiens) (UniProt P45974). Description: Inhibition of human recombinant isopeptidase T assessed as reduction in cleavage of luminescent substrate Ub-AML at 100 uM. The essentials:
as §1

The target of series [11] is Ubiquitin thioesterase OTUB1 (Homo sapiens) (UniProt Q96FW1). The series can be described thus: Inhibition of recombinant human His6-Otubain-1 assessed as reduction in cleavage of luminescent substrate Ub-AML at 100 uM. The essentials: as §1
The test system of series [12] is HeLa. Description: Inhibition of deubiquitinase in human HeLa cell extracts assessed as induction of accumulation of high molecular weight ubiquitylated proteins at 10 uM incubated for 2 hrs in presence of DTT by immunoblot analysis. In kind it is cell-free.
For a further series, the system named is HUVEC. The series can be described thus: Cytotoxicity in human HUVEC cells assessed as reduction in cell viability incubated for 72 hrs Cell-titer Glo reagent based assay. The method in brief:
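Endothelial HUVECs (EGM-2, 10% FBS) exposed to compound for 72 h, n=6. Viability read as CellTiter Glo luminescence and IC50 derived.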

For another series, the system named is HCT-116. The series can be described thus: Cytotoxicity in human HCT116 cells assessed as reduction in cell viability incubated for 72 hrs Cell-titer Glo reagent based assay. In kind it is functional. The essentials: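 Tumor lines grown at 37 °C, 5% CO2 with 10% FBS (DMEM for HeLa and SiHa; RPMI for HCT116) and exposed to compound for 72 h. Viability read by CellTiter Glo luminescence; IC50 derived from n=6.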

The target of series [13] is Anamorsin (Homo sapiens) (UniProt Q6FI81). The series can be described thus: Inhibition of CIAPIN1 in human KMS11 cells assessed as […] depletion of stable CIAPIN1 levels at 1 to 10 uM incubated for 6 hrs by immunoblot analysis. In kind it is cell-based.
In series [14] the test system is HeLa. Description: Inhibition of deubiquitinase in human HeLa cell extracts assessed as induction of accumulation of high molecular weight ubiquitylated proteins at 10 uM incubated for 2 hrs in presence of GSH by immunoblot analysis. In kind it is cell-free.
The test system of series [15] is HeLa. The series can be described thus: Inhibition of deubiquitinase in human HeLa cell extracts assessed as increase in high molecular weight protein complexes at 10 uM incubated for 2 hrs in presence of GSH by SDS-PAGE and Coomassie Blue staining based method. In kind it is cell-free.
Series [16] addresses Ubiquitin carboxyl-terminal hydrolase 14 (Homo sapiens) (UniProt P54578). The series can be described thus: Inhibition of USP14 in intact human HeLa cells assessed as induction of formation of high molecular weight complexes with USP14 at 10 uM in presence of dithiothreitol incubated for 2 hrs by immunoblot analysis. In kind it is cell-based. The method in brief: as §2
In series [17] the test system is HeLa. Description: Inhibition of deubiquitinase in human HeLa cell extracts assessed as decrease in global DUB activity at 50 uM using luminescent substrate Ub-AML. In kind it is cell-free. The essentials: as §3
Series [18] relates to HeLa. The series can be described thus: Inhibition of deubiquitinase in human HeLa cell extracts assessed as induction of accumulation of high molecular weight mTOR proteins at 10 uM incubated for 2 hrs by immunoblot analysis. In kind it is cell-free.
Series [19] concerns the target T1, Ubiquitin carboxyl-terminal hydrolase isozyme L5 (Homo sapiens) (UniProt Q9Y5K5).
T1 sequence (whole entry): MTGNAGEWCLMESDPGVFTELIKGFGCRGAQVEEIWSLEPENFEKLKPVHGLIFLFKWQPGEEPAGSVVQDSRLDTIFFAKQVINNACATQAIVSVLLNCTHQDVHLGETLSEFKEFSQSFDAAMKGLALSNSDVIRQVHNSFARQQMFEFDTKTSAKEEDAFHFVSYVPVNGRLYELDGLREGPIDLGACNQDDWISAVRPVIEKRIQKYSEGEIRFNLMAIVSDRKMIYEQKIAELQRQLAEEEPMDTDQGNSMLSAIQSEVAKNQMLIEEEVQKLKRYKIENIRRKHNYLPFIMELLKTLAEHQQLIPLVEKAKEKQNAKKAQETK
Description: Inhibition of UCH-37 in human HeLa crude cell extracts assessed as induction of formation of high molecular weight complexes with […] at 10 uM incubated for 2 hrs in presence of glutathione by immunoblot analysis. In kind it is cell-free.

The test system of series [20] is HeLa. Description: Inhibition of deubiquitinase in human HeLa cell extracts assessed as inhibition of HA-Ub-C2Br probe labeling at 1 to 100 uM incubated for 30 mins by immunoblot analysis. In kind it is cell-free.

Chain of Anamorsin (Homo sapiens) (Q6FI81 whole entry): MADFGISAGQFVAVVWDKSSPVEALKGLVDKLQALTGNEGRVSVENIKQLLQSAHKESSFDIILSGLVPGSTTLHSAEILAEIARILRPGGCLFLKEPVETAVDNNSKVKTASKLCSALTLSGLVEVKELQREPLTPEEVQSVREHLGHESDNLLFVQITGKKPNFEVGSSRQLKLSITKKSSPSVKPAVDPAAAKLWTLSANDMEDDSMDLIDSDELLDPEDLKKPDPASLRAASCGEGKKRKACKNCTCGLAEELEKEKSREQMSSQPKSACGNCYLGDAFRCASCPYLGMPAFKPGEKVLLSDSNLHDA
Chain of Ubiquitin carboxyl-terminal hydrolase 14 (Homo sapiens) (P54578 whole entry): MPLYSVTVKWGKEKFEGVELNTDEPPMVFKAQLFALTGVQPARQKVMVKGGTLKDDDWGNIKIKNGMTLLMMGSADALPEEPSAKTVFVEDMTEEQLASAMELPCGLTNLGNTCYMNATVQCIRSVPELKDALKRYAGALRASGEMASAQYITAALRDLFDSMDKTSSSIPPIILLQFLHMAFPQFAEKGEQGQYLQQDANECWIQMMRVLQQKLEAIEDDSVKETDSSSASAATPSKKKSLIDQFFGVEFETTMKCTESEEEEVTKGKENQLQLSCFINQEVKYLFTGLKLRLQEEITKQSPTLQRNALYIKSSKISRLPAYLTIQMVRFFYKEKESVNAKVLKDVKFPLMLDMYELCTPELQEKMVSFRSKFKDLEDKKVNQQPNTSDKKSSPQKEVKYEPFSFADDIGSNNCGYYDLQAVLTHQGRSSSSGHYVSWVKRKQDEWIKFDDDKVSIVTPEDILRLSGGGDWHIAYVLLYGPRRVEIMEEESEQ
Chain of Ubiquitin thioesterase OTUB1 (Homo sapiens) (Q96FW1 whole entry): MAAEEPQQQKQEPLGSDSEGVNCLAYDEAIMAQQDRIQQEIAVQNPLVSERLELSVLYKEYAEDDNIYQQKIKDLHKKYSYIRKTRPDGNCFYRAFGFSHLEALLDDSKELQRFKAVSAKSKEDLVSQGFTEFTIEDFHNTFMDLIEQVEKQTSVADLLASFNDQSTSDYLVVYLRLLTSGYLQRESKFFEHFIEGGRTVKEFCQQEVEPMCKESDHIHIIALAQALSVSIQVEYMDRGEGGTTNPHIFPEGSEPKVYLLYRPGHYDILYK
Chain of Ubiquitin carboxyl-terminal hydrolase BAP1 (Homo sapiens) (Q92560 whole entry): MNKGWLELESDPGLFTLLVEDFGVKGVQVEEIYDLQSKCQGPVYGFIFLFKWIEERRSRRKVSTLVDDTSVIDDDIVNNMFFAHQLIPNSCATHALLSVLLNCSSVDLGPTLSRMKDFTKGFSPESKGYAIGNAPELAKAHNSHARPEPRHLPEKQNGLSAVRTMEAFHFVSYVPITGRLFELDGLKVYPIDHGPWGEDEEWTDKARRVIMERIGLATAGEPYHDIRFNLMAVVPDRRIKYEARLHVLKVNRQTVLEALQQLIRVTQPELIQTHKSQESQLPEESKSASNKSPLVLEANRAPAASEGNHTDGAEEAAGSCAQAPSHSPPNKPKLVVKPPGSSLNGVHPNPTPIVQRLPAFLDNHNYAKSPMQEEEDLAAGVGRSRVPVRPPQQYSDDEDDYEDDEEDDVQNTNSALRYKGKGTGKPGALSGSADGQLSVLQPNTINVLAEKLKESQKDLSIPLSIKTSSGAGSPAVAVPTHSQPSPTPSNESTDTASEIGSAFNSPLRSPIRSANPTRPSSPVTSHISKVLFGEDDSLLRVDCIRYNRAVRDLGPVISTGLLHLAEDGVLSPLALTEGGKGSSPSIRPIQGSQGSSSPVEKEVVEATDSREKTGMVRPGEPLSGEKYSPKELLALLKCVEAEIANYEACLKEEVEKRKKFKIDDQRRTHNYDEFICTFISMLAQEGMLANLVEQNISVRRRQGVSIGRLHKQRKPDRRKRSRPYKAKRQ
Chain of Ataxin-3 (Homo sapiens) (P54252 whole entry): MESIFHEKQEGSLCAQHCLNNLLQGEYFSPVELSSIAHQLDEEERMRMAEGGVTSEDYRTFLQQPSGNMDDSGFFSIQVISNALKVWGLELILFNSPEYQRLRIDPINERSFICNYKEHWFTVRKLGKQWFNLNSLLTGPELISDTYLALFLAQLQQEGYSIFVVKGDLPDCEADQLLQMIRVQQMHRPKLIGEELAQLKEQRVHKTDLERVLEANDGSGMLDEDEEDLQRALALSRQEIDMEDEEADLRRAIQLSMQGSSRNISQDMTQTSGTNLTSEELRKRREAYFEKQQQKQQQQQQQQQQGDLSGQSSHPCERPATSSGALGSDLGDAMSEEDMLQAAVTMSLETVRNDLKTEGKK
Chain of Ubiquitin carboxyl-terminal hydrolase isozyme L3 (Homo sapiens) (P15374 whole entry): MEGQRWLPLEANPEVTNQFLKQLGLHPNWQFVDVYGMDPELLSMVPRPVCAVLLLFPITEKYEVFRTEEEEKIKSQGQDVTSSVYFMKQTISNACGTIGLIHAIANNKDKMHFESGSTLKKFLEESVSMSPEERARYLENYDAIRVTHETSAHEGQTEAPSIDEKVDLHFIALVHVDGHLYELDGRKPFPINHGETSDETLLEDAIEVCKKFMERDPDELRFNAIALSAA
Chain of Ubiquitin carboxyl-terminal hydrolase isozyme L1 (Homo sapiens) (P09936 whole entry, looked up): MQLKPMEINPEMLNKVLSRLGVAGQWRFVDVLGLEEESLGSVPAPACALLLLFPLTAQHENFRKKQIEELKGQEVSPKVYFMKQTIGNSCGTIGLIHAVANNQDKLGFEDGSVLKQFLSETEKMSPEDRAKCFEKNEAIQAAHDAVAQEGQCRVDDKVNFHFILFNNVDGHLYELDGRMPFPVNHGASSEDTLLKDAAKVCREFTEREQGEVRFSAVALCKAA
Chain of Ubiquitin carboxyl-terminal hydrolase 5 (Homo sapiens) (P45974 whole entry): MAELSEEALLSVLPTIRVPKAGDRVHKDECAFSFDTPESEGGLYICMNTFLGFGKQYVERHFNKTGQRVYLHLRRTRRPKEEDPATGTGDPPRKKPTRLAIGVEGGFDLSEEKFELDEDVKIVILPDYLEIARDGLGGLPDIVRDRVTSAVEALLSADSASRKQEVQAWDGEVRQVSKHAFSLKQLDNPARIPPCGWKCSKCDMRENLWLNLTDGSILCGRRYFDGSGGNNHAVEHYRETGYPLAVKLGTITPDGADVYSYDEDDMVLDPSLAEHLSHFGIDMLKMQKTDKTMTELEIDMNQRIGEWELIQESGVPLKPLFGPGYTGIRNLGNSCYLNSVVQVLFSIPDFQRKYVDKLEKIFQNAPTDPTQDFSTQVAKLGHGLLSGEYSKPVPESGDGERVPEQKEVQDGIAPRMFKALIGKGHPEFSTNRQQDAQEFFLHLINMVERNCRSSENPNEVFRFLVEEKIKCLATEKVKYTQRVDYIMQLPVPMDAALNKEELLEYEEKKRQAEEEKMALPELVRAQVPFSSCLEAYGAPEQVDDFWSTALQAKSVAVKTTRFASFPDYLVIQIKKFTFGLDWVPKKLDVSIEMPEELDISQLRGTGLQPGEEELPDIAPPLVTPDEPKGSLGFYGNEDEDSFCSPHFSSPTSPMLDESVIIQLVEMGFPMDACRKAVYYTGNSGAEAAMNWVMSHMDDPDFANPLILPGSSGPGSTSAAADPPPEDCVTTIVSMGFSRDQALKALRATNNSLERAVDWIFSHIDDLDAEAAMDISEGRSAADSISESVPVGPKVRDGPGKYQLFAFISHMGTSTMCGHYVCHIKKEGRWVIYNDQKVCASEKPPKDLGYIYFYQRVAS
Chain of Ubiquitin carboxyl-terminal hydrolase 8 (Homo sapiens) (P40818 whole entry): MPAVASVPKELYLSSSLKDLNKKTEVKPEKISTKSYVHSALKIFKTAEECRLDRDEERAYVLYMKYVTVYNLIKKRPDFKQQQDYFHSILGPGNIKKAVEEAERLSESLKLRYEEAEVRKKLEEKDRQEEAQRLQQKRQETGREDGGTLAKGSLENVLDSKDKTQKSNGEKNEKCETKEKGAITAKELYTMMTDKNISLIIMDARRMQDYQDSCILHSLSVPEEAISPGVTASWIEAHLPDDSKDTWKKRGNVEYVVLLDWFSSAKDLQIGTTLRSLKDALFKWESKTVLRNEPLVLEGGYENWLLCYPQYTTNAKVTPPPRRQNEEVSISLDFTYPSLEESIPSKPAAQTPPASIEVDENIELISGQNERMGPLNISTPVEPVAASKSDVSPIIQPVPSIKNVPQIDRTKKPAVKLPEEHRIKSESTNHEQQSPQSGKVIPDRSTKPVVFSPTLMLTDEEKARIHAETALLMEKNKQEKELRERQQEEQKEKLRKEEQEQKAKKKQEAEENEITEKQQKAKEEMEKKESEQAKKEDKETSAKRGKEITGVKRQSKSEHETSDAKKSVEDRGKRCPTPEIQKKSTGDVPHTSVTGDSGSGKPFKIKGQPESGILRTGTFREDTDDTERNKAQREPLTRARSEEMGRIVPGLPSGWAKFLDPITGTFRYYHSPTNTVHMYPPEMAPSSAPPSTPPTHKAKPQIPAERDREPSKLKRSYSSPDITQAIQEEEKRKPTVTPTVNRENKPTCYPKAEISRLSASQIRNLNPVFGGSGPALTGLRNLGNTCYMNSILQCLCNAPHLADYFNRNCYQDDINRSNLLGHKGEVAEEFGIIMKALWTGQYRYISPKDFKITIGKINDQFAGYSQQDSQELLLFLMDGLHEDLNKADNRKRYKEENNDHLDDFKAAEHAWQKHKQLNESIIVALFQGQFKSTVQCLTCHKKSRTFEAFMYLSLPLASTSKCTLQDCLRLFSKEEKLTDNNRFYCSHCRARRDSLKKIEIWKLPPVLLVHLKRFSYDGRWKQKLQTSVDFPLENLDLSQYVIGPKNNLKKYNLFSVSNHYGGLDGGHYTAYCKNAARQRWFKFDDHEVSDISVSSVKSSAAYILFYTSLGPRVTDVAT

In the case of `C=CC(=O)N1C/C(=C\c2ccc([N+](=O)[O-])cc2)C(=O)/C(=C/c2ccc([N+](=O)[O-])cc2)C1`, the inhibition result (in [1]; in the series on HeLa [2]; on Anamorsin (Homo sapiens) [3]; in [4]; with HeLa [5]; in series [6]) was “Active” throughout. The inhibition entry (in series [8]; in the series with HeLa [9]; on Ataxin-3 (Homo sapiens); in [10]; in series [11]; on Anamorsin (Homo sapiens) [13]) was “Active” throughout. Further, the inhibition result in the series on HeLa [17], with HeLa [18] and in the series with HeLa [20] was “Active” throughout. The inhibition result (in series [7]; in the series with HeLa [12]; with HeLa [14]; in the series on HeLa [15]; in [16]; in series [19]) was “inactive” in each case. Further, in the series with HUVEC, the Activity entry is “Toxic”. In addition, the result in the series on HCT-116 was Active.
